The source of these data is ChEMBL document CHEMBL4017519, “Development of (4-Cyanophenyl)glycine Derivatives as Reversible Inhibitors of Lysine Specific Demethylase 1” (J Med Chem, 2017).

Each structure is given as a SMILES string. Calls of active or inactive are those of the source.

Series [1] addresses T1, Lysine-specific histone demethylase 1A (Homo sapiens, UniProt O60341). Put plainly: Inhibition of N-terminal truncated human LSD1 (151 to 852 residues) expressed in Escherichia coli after 30 mins using histone H3(1-21)K4(Me1) biotin peptide as substrate by TR-FRET assay.
Series [2] has as its target T1, Lysine-specific histone demethylase 1A. Put plainly: Binding affinity to LSD1 (unknown origin) by SPR analysis. For orientation: Surface plasmon resonance follows binding to a sensor surface in real time, without labels.
For series [3] the target is unchanged. Put plainly: Competitive binding affinity to LSD1 (unknown origin) in presence of tranylcypromine.
Series [4] shares this target. Put plainly: Inhibition of LSD1 in human THP1 cells assessed as induction of CD86 expression at 50 uM after 48 hrs by flow cytometric analysis. The series is classed as cell-based. In a few lines: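 THP-1 AML cells grown in RPMI with 10% FBS and 2 mM L-glutamine, exposed to compound or DMSO vehicle at 50 μM for 48 h at 1×10^5 cells/ml. Cells were pelleted and stained with CD86-PerCP EF710 antibody in phenol red-free RPMI with 5 mM EDTA and 2% BSA for 10 min at 4 °C, then washed and analysed by flow cytometry.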
(In general: A flow cytometer gives signals particle by particle.)

A short description of series [5]: Efflux ratio of apparent permeability in human Caco2 cells. Format: ADME, cell-based. As to conditions: Caco-2. For orientation: Caco-2 cells form a polarised layer with tight junctions and transporters.
A short description of series [6]: Apparent permeability across apical to basolateral side in human Caco2 cells. Format: ADME, cell-based. Conditions: Caco-2.
The test system of series [7] is THP-1. Put plainly: Induction of apoptosis in human THP1 cells at 10 uM after 4 days by Annexin V-perCP EF710/7AAD double staining based FACS analysis. The series is classed as functional, cell-based. In a few lines: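 THP-1 cells in liquid culture with 10 μM compound or vehicle for 4 days, then stained with an Annexin V/7-AAD kit per manufacturer and analysed by flow cytometry. Early apoptotic = Annexin V-pos/7-AAD-neg; apoptotic = Annexin V-pos/7-AAD-pos. One-way ANOVA with Dunnett's tests.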

In series [8] the target is T1, Lysine-specific histone demethylase 1A. Put plainly: Inhibition of LSD1 in human THP1 cells assessed as induction of CD86 expression after 48 hrs by flow cytometric analysis. The series is classed as cell-based.
The subject of series [9] is THP-1. Put plainly: Anticlonogenic activity against human THP1 cells at 10 uM after 7 days. The series is classed as functional, cell-based.
The next series concerns MV4-11. Put plainly: Anticlonogenic activity against human MV4-11 cells at 10 uM after 7 days. Format: functional, cell-based.
Series [10] deals with Voltage-gated inwardly rectifying potassium channel KCNH2 (Homo sapiens, UniProt Q12809). Put plainly: Inhibition of human hERG by patch clamp method.
The species entered for another series is Homo sapiens. Put plainly: Selectivity ratio of IC50 for human ERG to IC50 for N-terminal truncated human LSD1 (151 to 852 residues) expressed in Escherichia coli.
The subject of another series is Liver. Put plainly: Intrinsic clearance in mouse liver microsomes assessed per […]. Format: ADME, microsome.
Series [11] is described as follows: Half life in mouse liver microsomes. The series is classed as ADME, microsome.

Sequence of Voltage-gated inwardly rectifying potassium channel KCNH2 (Q12809 whole entry, the tested form may be a part): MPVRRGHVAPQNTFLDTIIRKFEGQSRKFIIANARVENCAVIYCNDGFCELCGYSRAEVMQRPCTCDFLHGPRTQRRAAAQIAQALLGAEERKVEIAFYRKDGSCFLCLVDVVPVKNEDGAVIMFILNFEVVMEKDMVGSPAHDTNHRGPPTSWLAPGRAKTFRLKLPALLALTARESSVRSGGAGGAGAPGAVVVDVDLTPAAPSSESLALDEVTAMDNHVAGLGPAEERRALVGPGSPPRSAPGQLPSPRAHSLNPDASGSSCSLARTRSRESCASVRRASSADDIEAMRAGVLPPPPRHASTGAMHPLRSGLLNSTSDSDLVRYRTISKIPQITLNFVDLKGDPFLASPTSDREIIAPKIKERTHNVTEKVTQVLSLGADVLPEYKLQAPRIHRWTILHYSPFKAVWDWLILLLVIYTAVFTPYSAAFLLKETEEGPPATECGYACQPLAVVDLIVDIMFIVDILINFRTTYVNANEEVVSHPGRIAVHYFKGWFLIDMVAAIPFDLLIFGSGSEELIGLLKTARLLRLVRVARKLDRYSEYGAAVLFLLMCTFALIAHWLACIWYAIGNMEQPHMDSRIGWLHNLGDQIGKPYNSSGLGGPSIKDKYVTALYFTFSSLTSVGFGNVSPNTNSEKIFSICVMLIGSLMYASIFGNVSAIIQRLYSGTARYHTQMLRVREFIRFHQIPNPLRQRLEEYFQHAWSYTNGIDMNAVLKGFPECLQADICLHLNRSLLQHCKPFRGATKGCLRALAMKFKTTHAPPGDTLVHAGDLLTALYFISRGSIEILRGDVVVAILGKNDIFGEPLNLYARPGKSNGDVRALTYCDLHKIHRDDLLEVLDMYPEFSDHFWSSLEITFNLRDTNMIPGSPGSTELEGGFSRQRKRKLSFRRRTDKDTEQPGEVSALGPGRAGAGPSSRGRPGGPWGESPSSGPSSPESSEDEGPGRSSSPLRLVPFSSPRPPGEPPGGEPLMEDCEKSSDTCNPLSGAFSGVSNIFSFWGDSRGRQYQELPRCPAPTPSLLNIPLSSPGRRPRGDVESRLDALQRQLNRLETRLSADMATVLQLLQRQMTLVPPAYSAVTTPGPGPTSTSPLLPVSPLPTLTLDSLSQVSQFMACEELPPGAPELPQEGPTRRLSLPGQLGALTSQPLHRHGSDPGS

Usually IC50 stands for the midpoint of a concentration-inhibition curve. What is called Kd is a measure of binding affinity in units of concentration. Regarding `CC(=O)N1CCc2cc(S(=O)(=O)N(CC(=O)N3CCC[C@@H](N)C3)c3ccc(C#N)cc3)ccc21`, the IC50 in series [1] turned out to be 5.2 µM. In addition, in series [2], the affinity, expressed as Kd, was 2.4 µM.

Regarding `Cc1ccc(S(=O)(=O)N(CC(=O)N2CC[C@H](N)C2)c2ccc(C#N)cc2)cc1`, in series [1], the half-inhibitory concentration (IC50) came to 22.7 µM. In series [2], this compound yielded a dissociation constant Kd of 4.7 µM.

Compound `Cc1ccc(S(=O)(=O)N(CC(=O)N[C@@H]2CN3CCC2CC3)c2ccc(C#N)cc2)cc1` gave an IC50 in series [1] of 14.2 µM. The Kd in series [2] is 3.5 µM.

For `COc1cc(NS(=O)(=O)c2ccc3c(c2)cc(C)c(=O)n3C)ccc1-n1nc(C)cc1C`, the result in series [3] was inactive. In addition, half-maximal inhibition in series [1] (IC50) required 0.43 µM. The inhibition entry in series [4] was “inactive”.

Compound `Cc1ccc(S(=O)(=O)N(CC(=O)N2CCC[C@H](N)C2)c2ccc(C#N)cc2)cc1` registered an IC50 in [1] of 24.3 µM. Moreover, the Kd in series [2] is 10.3 µM.

`Cc1ccc(S(=O)(=O)N(CC(=O)N2CCC(N(C)C)CC2)c2ccc(C#N)cc2)cc1` returned an IC50 in series [1] of 12.6 µM. In series [2], this compound had a dissociation constant (Kd) of 2.9 µM.

The compound `COc1ccc(CN(CC(=O)N2CCC(F)(CN)CC2)c2ccc(C#N)cc2)cc1F` returned an IC50 in series [1] of 0.99 µM. This compound also came in with a Kd in series [2] of 0.23 µM.

With `N#Cc1ccc(N(CC(=O)N2CCC(CN)CC2)Cc2cccc(C(N)=O)c2)cc1`, half-maximal inhibition in [1] (IC50) was put at 1 µM. In addition, binding in series [2] was characterised by a dissociation constant (Kd) of 0.42 µM.

`Cc1ccc(S(=O)(=O)N(CC(=O)N2CCC(C)(N)CC2)c2ccc(C#N)cc2)cc1` returned an IC50 in series [1] of 5.2 µM. Further, the dissociation constant (Kd) in series [2] came to 2.5 µM.

Consider `Cn1cc2cc(N(CC(=O)N3CCC[C@@H](N)C3)S(=O)(=O)c3ccc(C#N)cc3)ccc2n1`, for which the IC50 in [1] turned out to be 30 µM. Besides, binding in [2] was characterised by a dissociation constant (Kd) of 9.6 µM.

In turn, `COc1cc(NS(=O)(=O)c2ccccc2)ccc1-n1nc(C)cc1C` registered an IC50 in series [1] of 40 µM.

In series [1], `N#Cc1ccc(N(CC(=O)N2CCC(N)CC2)Cc2ccc(C#N)c(F)c2)cc1` returned a half-maximal inhibitory concentration (IC50) of 5.5 µM. Also, the dissociation constant Kd in [2] was 1.9 µM.

The term efflux ratio denotes a quotient of directional permeabilities that is used to spot active efflux. What is called Papp A→B is the apparent permeability from the apical to the basolateral side of a cell layer. As a reminder, the EC50 is the concentration needed to bring the measured effect to its halfway point. In general, half-life refers to the time needed for the level to fall by half in the phase considered. A higher half-life goes with slow decline. In the case of `COc1ccc(CN(CC(=O)N2CCC3(CC2)CNC3)c2ccc(C#N)cc2)cc1F`, the efflux ratio in [5] is 58. In series [6], the Papp A→B was 0.09 ×10⁻⁶ cm/s. The outcome with THP-1 [7], in the series with THP-1 [9] and in the series with MV4-11 was Active. Further, the IC50 worked out at 0.083 µM in series [1] and 20.1 µM in series [10]. This compound also displayed a Kd in series [2] of 0.032 µM. In [8], the EC50 is 0.67 µM. In addition, in the series listed under Homo sapiens, the Ratio IC50 is 30. For the same compound, the CLint in the series with Liver is below 1 µL/min. Further, the half-life in series [11] was above 16.7 h.

Consider `N#Cc1ccc(N(CC(=O)N2CCC(CN)CC2)Cc2ccc(F)cc2)cc1`, for which half-maximal inhibition in series [1] (IC50) required 1.3 µM. In addition, in series [2], the dissociation constant Kd was determined as 0.46 µM.

With `COc1cc(NS(=O)(=O)c2ccc3c(c2)CCN3C(C)=O)ccc1-n1nc(C)cc1C`, the IC50 in [1] was 1.6 µM. The compound also came in with a dissociation constant (Kd) in series [2] above 100 µM.

In series [2], `CC(=O)Nc1ccc(S(=O)(=O)Nc2ccc(C#N)cc2)cc1` had a Kd of 9.5 µM.

With `Cc1ccc(S(=O)(=O)N(CC(=O)NC2CCNCC2)c2ccc(C#N)cc2)cc1`, in series [1], the IC50 was found to be 15.6 µM. The same compound gave a Kd in series [2] of 6.5 µM.

Compound `Cc1ccc(S(=O)(=O)N(CC(=O)N2C[C@@H]3C[C@H]2CN3)c2ccc(C#N)cc2)cc1` displayed a concentration for half-maximal inhibition (IC50) in series [1] of 13.1 µM. This compound also came in with an equilibrium dissociation constant (Kd) in series [2] of 2.4 µM.

As for `Cc1ccc(CN(CC(=O)N2CCC(N)CC2)c2ccc(C#N)cc2)cc1`, in series [1], the IC50 came out at 1.3 µM. In series [2], this compound gave a dissociation constant Kd of 0.43 µM.

In series [1], `N#Cc1ccc(N(CC(=O)N2CCC(CN)CC2)Cc2ccc(C(N)=O)cc2)cc1` had an IC50 of 0.83 µM. The compound further displayed a dissociation constant (Kd) in [2] of 0.49 µM.

For the compound `Cc1ccc(S(=O)(=O)N(CC(=O)N2CCC(N)CC2)c2ccc(C#N)cc2)cc1`, in series [1], the IC50 came to 7.6 µM. In series [2], this compound returned a Kd of 2.6 µM.

As to `Cc1ccc(-c2ncc(OC[C@H]3CCNC3)cc2-c2ccc(C#N)cc2)cc1`, the apical-to-basolateral permeability (Papp A→B) in series [6] was determined as 5.6 ×10⁻⁶ cm/s. Besides, the outcome in the series with THP-1 [7], in the series on THP-1 [9] and in the series with MV4-11 was Active. Moreover, in series [2], the Kd was 0.009 µM. In series [8], the EC50 was determined as 0.3 µM. The compound further showed an IC50 in series [10] of 3.2 µM. In the series on Liver, this compound returned a CLint of 3.43 µL/min. This compound gave a half-life in series [11] of 6.73 h.

As for `CNC1CCN(C(=O)CN(c2ccc(C#N)cc2)S(=O)(=O)c2ccc(C)cc2)CC1`, half-maximal inhibition in series [1] (IC50) was put at 7.5 µM. Binding in [2] was characterised by a dissociation constant (Kd) of 2.9 µM.

`COc1ccc(CN(CC(=O)N2CCC(CN)CC2)c2ccc(C#N)cc2)cc1F`: in series [5], the efflux ratio turned out to be 58. In addition, the Papp A→B in series [6] came to 0.26 ×10⁻⁶ cm/s. For the same compound, the results for the IC50 in series [1] and in [10] were 0.21 µM and 12.4 µM, respectively. In series [2], binding was characterised by a dissociation constant (Kd) of 0.058 µM. The EC50 in [8] was found to be 4.1 µM. This compound gave a CLint in the series with Liver of 4.5 µL/min. This compound registered a half-life in series [11] of 5.08 h.

With `Cn1ncc2cc(CN(CC(=O)N3CCC(N)CC3)c3ccc(C#N)cc3)ccc21`, the half-inhibitory concentration (IC50) in series [1] was 0.62 µM. This compound also showed a dissociation constant Kd in series [2] of 0.14 µM.

On to `Cc1ccc(S(=O)(=O)N(CC(=O)N2CCC[C@@H](N)C2)c2ccc(C#N)cc2)cc1`, for which the concentration for half-maximal inhibition (IC50) in series [1] came to 13.9 µM. The same compound showed a dissociation constant Kd in series [2] of 4.5 µM.

With `Cc1ccc(CN(CC(=O)N2CCC(CN)CC2)c2ccc(C#N)cc2)cc1`, it took 0.29 µM to reach half-maximal inhibition in [1] (IC50). Further, in series [2], the Kd turned out to be 0.11 µM.

Take `Cc1ccc(S(=O)(=O)N(CC(=O)N2CC[C@@H](N)C2)c2ccc(C#N)cc2)cc1`: in series [1], the IC50 came to 16.4 µM. Moreover, the affinity in series [2], expressed as Kd, was 3.2 µM.

In the case of `COc1ccc(CN(CC(=O)N2CCC(N)CC2)c2ccc(C#N)cc2)cc1F`, the apical-to-basolateral permeability (Papp A→B) in [6] is 0.44 ×10⁻⁶ cm/s. In [1], this compound showed an IC50 of 0.81 µM. The affinity in series [2], expressed as Kd, was 0.19 µM. The same compound showed a CLint in the series with Liver of 3.6 µL/min. The compound also registered a half-life in [11] of 6.42 h.

Turning to `COc1cc(N(CC(=O)N2CCC(N)CC2)S(=O)(=O)c2ccc3c(c2)CCN3C(C)=O)ccc1-n1nc(C)cc1C`, the 50% inhibitory concentration (IC50) in series [1] is above 30 µM. Also, the Kd in series [2] was above 100 µM.

In turn, `N#Cc1ccc(N(CC(=O)N2CCC(CN)CC2)Cc2ccc(Cl)cc2)cc1` showed a half-inhibitory concentration (IC50) in [1] of 0.4 µM. The equilibrium dissociation constant (Kd) in series [2] was determined as 0.29 µM.

`Cc1ccc(S(=O)(=O)N(CC(=O)N[C@H]2CN3CCC2CC3)c2ccc(C#N)cc2)cc1`: the IC50 in series [1] was 11.9 µM. In addition, the Kd in series [2] stood at 3.6 µM.

In series [1], `CC(=O)N1CCc2cc(S(=O)(=O)N(CC(=O)N3CCC(N)CC3)c3ccc(C#N)cc3)ccc21` displayed an IC50 of 4.4 µM. This compound also yielded a Kd in series [2] of 1.8 µM.

Compound `N#Cc1ccc(N(CC(=O)N2CCC(N)CC2)Cc2ccccc2)cc1` registered an IC50 in series [1] of 4.1 µM. In [2], this compound showed a dissociation constant Kd of 1.1 µM.

For the compound `Cc1ccc(S(=O)(=O)N(CC(=O)Nc2cccnc2)c2ccc(C#N)cc2)cc1`, the IC50 in series [1] is above 150 µM. This compound also displayed a Kd in series [2] of 90 µM.
